Experimental data of several laboratories.
Values after ≈ are worked out from the molar mass of the structure shown.

SMILES | assay | system | setting | endpoint | value
Cc1ccc(-c2nnc(N[C@@H](Cc3ccc(C#N)cc3)C(=O)N3CCc4ccccc43)o2)cc1 | – | aqueous buffer | 2 h, pH 7.4, 37 °C | kinetic solubility | 5.4 µM (≈ 2.43 µg/mL)
CCCCCCCCCCCCCCCC(=O)NCCOC(=O)C[C@@H](CN)CC(C)C | – | water | 12 h, 37 °C | thermodynamic solubility | 3460 µg/mL
N#Cc1ccc(C[C@H](NC(=O)c2cc3cc(F)ccc3[nH]2)C(=O)N2CCc3ccccc32)cc1 | – | aqueous buffer | 2 h, pH 7.4, 37 °C | kinetic solubility | 1 µM (≈ 0.452 µg/mL)
CN1CCN(c2cccc(-c3ccc4ncnc(Nc5ccc(Cl)c(C(F)(F)F)c5)c4c3)c2)CC1 | – | aqueous buffer | pH 7.4, 25 °C | thermodynamic solubility | < 1.4 µM
O=C(N1CCCCC1)C12CC(c3ccccc3)(C1)C2 | – | PBS | 2 h, pH 7.4, 25 °C | kinetic solubility | 266 µM (≈ 67.9 µg/mL)
CCCCCCCCCCCCCCCC(=O)NCCO | – | water | 12 h, 37 °C | thermodynamic solubility | < 16 µg/mL
N#Cc1ccc(C[C@H](Nc2nnc(-c3ccc(Br)cc3)o2)C(=O)N2CCc3ccccc32)cc1 | – | aqueous buffer | 2 h, pH 7.4, 37 °C | kinetic solubility | 1.8 µM (≈ 0.926 µg/mL)
C=CCn1c(=O)c2cnc(Nc3ccc(N4CCN(C)CC4)cc3)nc2n1-c1ccc2c(n1)[C@@](O)(CC)CC2 | – | PBS | pH 7.4 | thermodynamic solubility | 2130 µM
CCN(CC)CCNC(=O)c1cc(S(C)(=O)=O)ccc1OC | – | PBS | 2 h, pH 7.4, 25 °C | kinetic solubility | 394 µM (≈ 129 µg/mL)
N#Cc1ccc(C[C@@H](Nc2c(Nc3ccc(F)cc3)c(=O)c2=O)C(=O)N2CCc3ccccc32)cc1 | – | aqueous buffer | 2 h, pH 7.4, 37 °C | kinetic solubility | 11.8 µM (≈ 5.67 µg/mL)
Fc1ccccc1Nc1nc(-c2ccncc2)nc2c1CNCC2 | – | PBS | 24 h, pH 7.4 | kinetic solubility | > 250 µM
Cc1ccccc1CN1C(=O)C2=C(CCN(Cc3ccccc3)C2)N2CCN=C12 | shake flask | aqueous buffer | pH 6 | solubility | 260 µg/mL (≈ 673 µM)
N#Cc1ccc(C[C@H](Nc2c(Nc3ccc(Br)cc3)c(=O)c2=O)C(=O)N2CCc3ccccc32)cc1 | – | aqueous buffer | 2 h, pH 7.4, 37 °C | kinetic solubility | 9.2 µM (≈ 4.98 µg/mL)
O=[N+]([O-])c1ccc(Nc2ncnc3ccc(-c4cccc(N5CCOCC5)c4)cc23)cc1C(F)(F)F | – | aqueous buffer | pH 7.4, 25 °C | thermodynamic solubility | < 0.4 µM
CO[C@H]1C[C@@H]2CC[C@@H](C)[C@@](O)(O2)C(=O)C(=O)N2CCCC[C@H]2C(=O)O[C@H]([C@H](C)C[C@@H]2CC[C@@H](O)[C@H](OC)C2)CC(=O)[C@H](C)/C=C(\C)[C@@H](O)[C@@H](OC)C(=O)[C@H](C)C[C@H](C)/C=C/C=C/C=C/1C | – | aqueous buffer | 18 h, pH 7.4 | thermodynamic solubility | 6 µM
